How the values were obtained:
[1] = tested on: cell growth; conditions: cited from earlier work
[2] = tested on: LNCaP cells; assay: Cytotoxicity assay; format: cell-based; conditions: for selective cytotoxicity: LNCaP versus DU145 and PC3; for IC50: read-out: IC50 (Mean ± SE), LNCaP, PSMA positive, PTEN-deficient, 72 h, n=6
How it was run: (§1)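 DU145 and LNCaP were grown in RPMI-1640 and PC3 in F-12K, all with 10 % FBS. Cells were seeded at 5,000 per well. After 12 h, test compound (free or micelle-loaded) in PBS was added at 0, 0.1, 1, 5, 10, 50 or 100 μM. PBS and TCA served as negative and positive controls. After 72 h, 55-μM resazurin solution was added for 4 h at 37 °C, then resorufin fluorescence was read (ex 560/em 590 nm). IC50 was taken as the midpoint between controls on each plate.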

[3] = tested on: DU145 cells; assay: Cytotoxicity assay; format: cell-based; conditions: read-out: IC50 (Mean ± SE); DU145, PSMA negative, 72 h, n=6
How it was run: as §1

[4] = tested on: pAkt (Ser-473) in LNCaP cells; assay: Western blot assay of Akt phosphorylation; format: cell-based; conditions: 2-μM drug, 100-ng/mL EGF, 30 min, serum-starved LNCaP
How it was run: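 Cells were lysed in buffer with protease inhibitors, and protein was quantified by BCA. Equal protein amounts were run on 10 % SDS-PAGE and transferred to nitrocellulose. Blots were probed for phospho-Akt (Ser-473) and total Akt, followed by HRP-conjugated secondary antibodies and chemiluminescent detection.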

[5] = tested on: PC3 cells; assay: Cytotoxicity assay; format: cell-based; conditions: read-out: IC50 (Mean ± SE); PC3, PSMA negative, 72 h, n=6
How it was run: as §1

Structure (SMILES) | concentration at which cell growth is significantly inhibited [1] | selective cytotoxicity [2] | IC50 [2] [µM] | IC50 [3] [µM] | phosphorylation of Akt (Ser473) [4] | IC50 [5] [µM]
CC1(C)C(=CC=C2CCCC(C=CC3=[N+](CCCCS(=O)(=O)[O-])c4ccc5ccccc5c4C3(C)C)=C2Cl)N(CCCCS(=O)(=O)[O-])c2ccc3ccccc3c21.[Na+] [IR-820] | greater than 5 μM | – | – | – | – | –
Cc1cc(C(C)N(CCO)c2ccccc2)c2nc(N3CCOCC3)cc(=O)n2c1 (centres unmarked) [BL05] | – | selective cytotoxicity to LNCaP cells | 4.04 ± 0.11 | 32.4 ± 0.67 | inhibited phosphorylation of Akt | 23.4 ± 0.74
Cc1cc(C(C)Nc2ccccc2)c2nc(N3CCOCC3)cc(=O)n2c1 (centres unmarked) [TGX-221] | – | selective cytotoxicity to LNCaP cells | 3.98 ± 0.18 | 35.6 ± 0.12 | inhibited phosphorylation of Akt | 18.2 ± 0.85

Reference: paper PMC3601665 (Molecular pharmaceutics, 2012)
